From the array DNA melting data of Ke et al. (doi:10.1101/2024.01.08.574731)

What was measured:
[1] = folding enthalpy; higher = less favourable; fluorescence melt of hairpins on a sequencing array, two-state fit; settings: sodium 0.088 M
Summary of the method: (§1)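 Hairpins were imaged by Cy3 fluorescence on a sequenced MiSeq flow cell with annealed Cy3 and quencher oligos, in 50 mM Na-HEPES pH 8.0, 25 mM NaCl, in 2.5 °C steps up to 60 °C. Bootstrapped two-state fits of normalised signals gave melting temperature and folding enthalpy. Four replicates were combined by inverse variance, and fitted temperatures were raised by 9.35 °C to match UV melts.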

[2] = melting temperature; fluorescence melt of hairpins on a sequencing array, two-state fit, raised by 9.35 °C to match UV melts; settings: sodium 0.088 M
Summary of the method: as §1

Sequence | folding enthalpy [1] [kcal/mol] | Tm [2] [°C]
GATCAGATTACTGATC ((((((....)))))) | -30.3 | 50
GATCAGCAAACTGATC ((((((....)))))) | -32 | 48.2
GATCAGCAACCTGATC ((((((....)))))) | -33 | 46.2
GATCAGCAAGCTGATC ((((((....)))))) | -33 | 58.7
GATCAGCACGCTGATC ((((((....)))))) | -42.1 | 62.3
GATCAGCATCCTGATC ((((((....)))))) | -32.5 | 48
GATCAGCCACTGATC ((((((...)))))) | -32 | 48.6
GATCAGCCCACTGATC ((((((....)))))) | -37.6 | 51.6
GATCAGCCCCTGATC ((((((...)))))) | -36.2 | 49.2
GATCAGCCTCTGATC ((((((...)))))) | -38.5 | 47.9
GATCAGCCTGCTGATC ((((((....)))))) | -41.5 | 64.1
GATCAGCGAACTGATC ((((((....)))))) | -34.4 | 49.3
GATCAGCGACCTGATC ((((((....)))))) | -31.3 | 47.4
GATCAGCGGCTGATC ((((((...)))))) | -51 | 50.7
GATCAGCGTTCTGATC ((((((....)))))) | -37.3 | 49.8
GATCAGCTACTGATC ((((((...)))))) | -35.2 | 49.1
GATCAGCTAGCTGATC ((((((....)))))) | -48 | 62.1
GATCAGCTCGCTGATC ((((((....)))))) | -57.4 | 62.9
GATCAGGACACTGATC ((((((....)))))) | -45.4 | 56.7
GATCAGGACGCTGATC ((((((....)))))) | -41.7 | 54.2
GATCAGGACTCTGATC ((((((....)))))) | -40.6 | 55.6
GATCAGGAGACTGATC ((((((....)))))) | -37.6 | 51.3
GATCAGGAGTCTGATC ((((((....)))))) | -38.7 | 48.2
GATCAGGCAACTGATC ((((((....)))))) | -37.6 | 60.6

Sequence | folding enthalpy [1] [kcal/mol] | Tm [2] [°C]
GATCAGGCCCTGATC ((((((...)))))) | -33.9 | 50.1
GATCAGGCCGCTGATC ((((((....)))))) | -41.3 | 51.8
GATCAGGCGACTGATC ((((((....)))))) | -36.8 | 56.4
GATCAGGCGCTGATC ((((((...)))))) | -33.8 | 47.9
GATCAGGGAAACCTGACC (.(((((....))))).) | -17.2 | 36.3
GATCAGGGAAACCTGGTC ((.((((....)))).)) | -29.2 | 47.4
GATCAGGGCTCTGATC ((((((....)))))) | -38.8 | 55.1
GATCAGGGGACTGATC ((((((....)))))) | -32.5 | 53.8
GATCAGGTAACTGATC ((((((....)))))) | -39.9 | 57.1
GATCAGGTAGCTGATC ((((((....)))))) | -39.7 | 53.4
GATCAGGTCCCTGATC ((((((....)))))) | -39 | 54.6
GATCAGGTGCTGATC ((((((...)))))) | -39 | 48.6
GATCAGTATTCTGATC ((((((....)))))) | -39.1 | 51
GATCAGTCAACTGATC ((((((....)))))) | -37.6 | 50.9
GATCAGTCCACTGATC ((((((....)))))) | -37.6 | 54.3
GATCAGTCGTCTGATC ((((((....)))))) | -36.5 | 52.3
GATCAGTCTCTGATC ((((((...)))))) | -40.3 | 50.7
GATCAGTCTGCTGATC ((((((....)))))) | -41.6 | 52.7
GATCAGTGACTGATC ((((((...)))))) | -26.2 | 48.7
GATCAGTGCCTGATC ((((((...)))))) | -22.5 | 49
GATCAGTGGCCTGATC ((((((....)))))) | -36 | 50.6
GATCAGTGGTCTGATC ((((((....)))))) | -35.7 | 51.6
GATCAGTGTCCTGATC ((((((....)))))) | -36.2 | 49.6
GATCAGTGTCTGATC ((((((...)))))) | -34.8 | 50

Sequence | folding enthalpy [1] [kcal/mol] | Tm [2] [°C]
GATCAGTTCGCTGATC ((((((....)))))) | -44.9 | 54.1
GATCAGTTTCCTGATC ((((((....)))))) | -35 | 50.9
GATCAGTTTGCTGATC ((((((....)))))) | -44.1 | 53.8
GATCATAAACATGATC ((((((....)))))) | -31 | 43.1
GATCATAACATGATC ((((((...)))))) | -37 | 50.3
GATCATAACTATGATC ((((((....)))))) | -35.8 | 48
GATCATACATATGATC ((((((....)))))) | -40.7 | 47.7
GATCATACGAATGATC ((((((....)))))) | -34.4 | 44.7
GATCATACGATGATC ((((((...)))))) | -29.4 | 46.9
GATCATACTAATGATC ((((((....)))))) | -34.9 | 46.8
GATCATAGAGATGATC ((((((....)))))) | -30.1 | 44.5
GATCATAGCATGATC ((((((...)))))) | -37 | 49.9
GATCATATAATGATC ((((((...)))))) | -31.6 | 49
GATCATATTTATGATC ((((((....)))))) | -41.2 | 50.3
GATCATCAATATGATC ((((((....)))))) | -35 | 45
GATCATCAGAATGATC ((((((....)))))) | -22.6 | 46.9
GATCATCAGTATGATC ((((((....)))))) | -29.4 | 45.8
GATCATCATGATGATC ((((((....)))))) | -38 | 53.8
GATCATCCAATGATC ((((((...)))))) | -31.4 | 46.9
GATCATCCCATGATC ((((((...)))))) | -38.4 | 50.4
GATCATCCCGATGATC ((((((....)))))) | -51.9 | 52.1
GATCATCCGGATGATC ((((((....)))))) | -52.5 | 54.8
GATCATCGATATGATC ((((((....)))))) | -29.4 | 45.3
GATCATCGCAATGATC ((((((....)))))) | -39.1 | 48.3

Sequence | folding enthalpy [1] [kcal/mol] | Tm [2] [°C]
GATCATCGGAATGATC ((((((....)))))) | -38.9 | 45.8
GATCATCGTTATGATC ((((((....)))))) | -32.4 | 47.2
GATCATCTAATGATC ((((((...)))))) | -34.5 | 47.2
GATCATCTATATGATC ((((((....)))))) | -36.2 | 47.9
GATCATCTCATGATC ((((((...)))))) | -37.7 | 50
GATCATCTCCATGATC ((((((....)))))) | -32.9 | 46.8
GATCATCTCGATGATC ((((((....)))))) | -50.6 | 54.6
GATCATCTTCATGATC ((((((....)))))) | -37.2 | 47.3
GATCATCTTGATGATC ((((((....)))))) | -43.4 | 57.2
GATCATGAAGATGATC ((((((....)))))) | -34.9 | 50.3
GATCATGAGAATGATC ((((((....)))))) | -36.5 | 49.7
GATCATGAGTATGATC ((((((....)))))) | -31.1 | 46.7
GATCATGCTGATGATC ((((((....)))))) | -38.5 | 47.3
GATCATGGAAACATGACC (.(((((....))))).) | -17.4 | 36.1
GATCATGGAATGATC ((((((...)))))) | -39.3 | 56.5
GATCATGGAGATGATC ((((((....)))))) | -37.5 | 49.7
GATCATGGGAATGATC ((((((....)))))) | -36.8 | 51.8
GATCATGGGTATGATC ((((((....)))))) | -34.6 | 46.7
GATCATGTGATGATC ((((((...)))))) | -31.4 | 47.2
GATCATGTTCATGATC ((((((....)))))) | -43.1 | 52.5
GATCATTAAAATGATC ((((((....)))))) | -29.5 | 45.2
GATCATTACATGATC ((((((...)))))) | -33.8 | 50.2
GATCATTACCATGATC ((((((....)))))) | -35.3 | 46.8
GATCATTAGGATGATC ((((((....)))))) | -35.3 | 47.8
